CSC inhib: cancer stem cell viability inhibitors, primary screen, luminescence; AID 2717, 2010; cancer stem cell-like cells viability; 1.1% of 300,000 active; inhibition, % at 7.5 µM; in the data active = inhibition above about 75%; inconclusive = no clear call, values can overlap the other calls; tested in HMLE shEcad cells
Mdm2-MdmX inh: inhibitors of human Mdm2-MdmX association, primary screen, cell-based, luminescence, split luciferase, SaOS-2, uHTS. AID 485346, 2010. Protein Mdm4 (Homo sapiens) + E3 ubiquitin-protein ligase Mdm2 (Homo sapiens), …. inhibition, % at 8 µM. SaOS-2 split-luciferase Mdm2/MdmX complementation. 3% of 330,000 active;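 active = inhibition of at least 50% at 8 µM in the primary screen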
Target sequence (O15151 whole entry, looked up): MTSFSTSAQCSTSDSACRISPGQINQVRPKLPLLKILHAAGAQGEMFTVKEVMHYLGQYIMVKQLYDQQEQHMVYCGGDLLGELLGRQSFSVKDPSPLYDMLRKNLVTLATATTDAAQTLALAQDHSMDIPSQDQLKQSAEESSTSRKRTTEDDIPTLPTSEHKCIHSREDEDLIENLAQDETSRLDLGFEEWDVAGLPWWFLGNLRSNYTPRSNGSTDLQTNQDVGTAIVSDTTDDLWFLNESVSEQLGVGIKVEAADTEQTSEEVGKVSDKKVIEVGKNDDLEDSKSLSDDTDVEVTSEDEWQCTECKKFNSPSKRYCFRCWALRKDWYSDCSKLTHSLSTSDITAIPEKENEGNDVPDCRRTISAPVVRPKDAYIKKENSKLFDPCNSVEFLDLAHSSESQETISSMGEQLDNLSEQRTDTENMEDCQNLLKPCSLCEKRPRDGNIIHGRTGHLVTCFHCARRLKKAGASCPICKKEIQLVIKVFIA
Target sequence (Q00987 whole entry, looked up): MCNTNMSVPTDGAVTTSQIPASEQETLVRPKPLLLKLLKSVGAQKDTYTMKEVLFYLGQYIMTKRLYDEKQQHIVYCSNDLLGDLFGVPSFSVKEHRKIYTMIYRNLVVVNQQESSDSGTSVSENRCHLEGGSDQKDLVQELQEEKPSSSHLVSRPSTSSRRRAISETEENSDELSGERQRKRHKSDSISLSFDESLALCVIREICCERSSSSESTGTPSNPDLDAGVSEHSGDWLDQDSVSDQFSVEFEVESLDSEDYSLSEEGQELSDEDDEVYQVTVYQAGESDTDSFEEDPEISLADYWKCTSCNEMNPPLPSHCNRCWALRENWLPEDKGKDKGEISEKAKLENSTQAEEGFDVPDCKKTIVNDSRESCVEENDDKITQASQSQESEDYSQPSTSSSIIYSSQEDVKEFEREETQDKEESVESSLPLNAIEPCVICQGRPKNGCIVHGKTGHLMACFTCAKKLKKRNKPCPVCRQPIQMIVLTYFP
T cruzi inh: inhibitors of intracellular T. cruzi growth, primary screen, luminescence, NIH3T3 host cells. T. cruzi beta-gal in NIH3T3, 90 h. AID 1885, 2009. 1.4% of 300,000 active. inhibition, % (test concentration not listed);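 active = mean inhibition across valid replicates above about 55%, limit read from the data; inconclusive = mean below that limit but half or more replicates reach it; inactive = mean below it, under half of replicates reach it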;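 note: signal also drops with host cell toxicity which is not excluded here; 0% = plate median of DMSO wells and 100% = zero luminescence signal; higher percent means less beta-gal luminescence so fewer parasites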
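System: Mouse NIH/3T3 fibroblasts infected with β-gal-expressing T. cruzi Tulahuen C4 | Quantity: NIH/3T3 cells, 5,000 per well | Reagent: 5000 reporter trypomastigotes per well | Dosing: Compound pinned at 50 nL/well, DMSO | Schedule: 3 h host attachment, then at least 90 h co-culture | Detection: GalScreen luminescence, 60 min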
XBP1 UPR activ: activators of adaptive XBP1 UPR arm, primary screen, cell-based, CHO-XBP1 luciferase reporter, luminescence, uHTS; 0.33% of 330,000 active; activation, % at 20 µM; IRE1-XBP1 UPR activation; percent of tunicamycin response, DMSO as zero;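 active = versus positive control, 20 µM dose yields 30% or more activation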;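 note: 100% = tunicamycin at 10 µg/mL and 0% = DMSO only wells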
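Material: CHO-XBP1 cells stably carrying IRE1-XBP1-driven luciferase reporter / Amount: 1000 cells per well / Compound: 20 µM, 1% DMSO / Times: 6 h treatment, 37 °C / Detection: luciferase luminescence / Measure: % activation of reporter signal versus tunicamycin and DMSO controls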
Beta apoptosis: inhibitors of cytokine-induced beta cell apoptosis, primary screen, luminescence. INS-1E cytokine-induced death, ATP luminescence, 48 h; percent of positive-control rescue, neutral wells zero. 0.8% of 300,000 active. AID 435005, 2010. protection from apoptosis, % (concentration not given with the values);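 active = Every replicate reaches about 75%, or at least half do and their mean reaches it too, limit read from the data; inconclusive = At least half of replicates reach the limit but their mean does not; inactive = Under half of replicates reach the limit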;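 note: 0% = cytokine-treated negative control wells and 100% = positive control rescue; higher means more ATP so stronger rescue from cytokine killing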
CHOP UPR activ: activators of apoptotic CHOP UPR arm, primary screen, cell-based, CHO-CHOP luciferase reporter, luminescence, uHTS. AID 449763, 2010. activation, % at 10 µM. UPR activation; percent of tunicamycin response over DMSO baseline. 0.34% of 330,000 active;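 active = at 10 µM dose, activation of 40% or more, normalized to positive control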;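 note: 100% = tunicamycin at 10 µg/mL and 0% = DMSO alone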
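Material: CHO-CHOP cells, stable luciferase reporter of PERK-eIF2a-CHOP signalling; quantity: 500 reporter cells seeded per well; buffer or medium: F12 medium containing 10% fetal bovine serum; compound: one dose, 10 µM in 0.5% DMSO; incubation: 6 h compound treatment, 37 °C; measured by: Steady-Glo luciferase luminescence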
XBP1 UPR conf: IRE1-XBP1 UPR arm activators, confirmation, cell-based, CHO-XBP1 luciferase reporter, luminescence, single concentration; shares compounds with XBP1 UPR activ; activation, % at 20 µM; 63% of 1,000 active;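 active = reporter signal at least 30% of the positive control's activation in two or more of four replicate wells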;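 note: plate controls were DMSO negative control for no effect and tunicamycin 10 µg/mL positive control for full effect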
Mdm2 MdmX conf: Mdm2-MdmX complex disruptors, retested hits, confirmation, luminescence, single concentration | shares compounds with Mdm2-MdmX inh | Mdm2-MdmX binding, luminescent assay | inhibition, % at 8 µM | 55% of 10,000 active | AID 489028, 2010; in the data active = inhibition above about 40%
Full FLuc ctr: full-length luciferase signal inhibition, confirmation, counter-screen for Mdm2/MdmX interaction inhibitor project, cell-based, single concentration, SaOS-2; inhibition, % at 8 µM; AID 504607, 2011; shares compounds with Mdm2-MdmX inh; 77% of 6,200 active; SaOS-2 full-length luciferase counterscreen, luminescence;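 active = mean inhibition at 8 µM reaching about 37%, which flags the compound as non-specific, limit read from the data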;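 note: p53-null SaOS-2 cells with luciferase driven by a doxycycline-inducible promoter; compound on cells about two nights before reading with doxycycline added after day one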
The depositor's hits bear a star; ? = inconclusive; · = no result shown. A selection: hits, their analogues and other compounds. The true share with any hit is near 5%.

SMILES | CSC inhib | Mdm2-MdmX inh | T cruzi inh | XBP1 UPR activ | Beta apoptosis | CHOP UPR activ | XBP1 UPR conf | Mdm2 MdmX conf | Full FLuc ctr
CCc1ccc(NC2=NCC(c3ccccc3)S2)cc1 (stereo not drawn) | 1 | -110 | 20 | -1 | 10 | 7 | · | · | ·
Cc1cccc(NC(=O)CSc2nc(C)c(CC(=O)c3ccc(Br)cc3)c(C)c2C#N)c1C | 36 | 100* | 8 | 48* | ? | 28 | 98* | 6 | ·
CCOC(=O)c1c(NC(=O)c2cc(C)on2)c2cc([N+](=O)[O-])ccc2n1C | 14 | 85* | · | 84* | 27 | 20 | 49* | 6 | ·
Cc1cc(N2CCN(C)CC2)nc2ccc(NC(=S)N3CCCCCC3)cc12 | 44 | 14 | 32 | 4 | 10 | 5 | · | · | ·
CC(Cc1ccccc1)N/C=C1\CC(=O)NC1=O (stereo not drawn) | 5 | -8 | -14 | 3 | -8 | 0 | · | · | ·
CCNc1ccc(S(=O)(=O)N(C)C)cc1NCC(=O)Nc1ccccc1Cl | -6 | 9 | -5 | -3 | 2 | -1 | · | · | ·
COc1ccc(/C=N/NC(=O)c2cccc([N+](=O)[O-])c2)c2ccccc12 | 50 | 86* | -18 | 77* | 27 | 2 | 34* | 23 | ·
COc1ccc(-c2cc(C(=O)Nc3ccc(Cl)cc3Cl)c3ccccc3n2)cc1OC | -22 | -20 | 7 | -3 | 47 | 4 | · | · | ·
Cc1cccc(N2CCN(C(=S)Nc3ccc4nc(N5CCN(C)CC5)cc(C)c4c3)CC2C)c1 (stereo not drawn) | ? | 88* | 51 | 62* | 10 | 8 | 47* | 60* | 65*
N#Cc1ccc2[nH]cc(CCO)c2c1 | -6 | 4 | -4 | -1 | 3 | 2 | · | · | ·
NNC(=O)C1CCN(S(=O)(=O)c2ccc(Cl)cc2)CC1 | -4 | 8 | 11 | -4 | · | 0 | · | · | ·
COc1cccc(-c2sc3ccccc3c2-c2ccc(OCCN(C)C)cc2)c1 | 104* | 100* | · | 37* | 20 | 3 | 54* | 25 | ·
COc1ccc(C2CC(C(F)(F)F)n3nc(C(=O)NCc4cn(C)nc4C)c(Cl)c3N2)cc1 (stereo not drawn) | 35 | -7 | -61 | -6 | 21 | -1 | · | · | ·
CC1=CC(C)(C)N2C(=O)C(=O)c3cc(OC(=O)c4ccco4)cc1c32 | -7 | 75* | -17 | 41* | 12 | 1 | 57* | 59* | 52*
COC(=O)c1c(C)oc2ccc(N(C(=O)Oc3ccccc3)S(=O)(=O)c3ccc(Cl)c([N+](=O)[O-])c3)cc12 | 63 | 96* | 26 | 32* | 0 | 4 | 139* | -12 | ·
COc1ccc2cc3cc(C(=O)Nc4ccccc4N4CCN(C)CC4)oc3nc2c1 | 14 | 101* | 67* | 40* | 23 | 3 | 13 | 4 | ·
Cc1ccc(S(=O)(=O)N(C)C)cc1NC(=S)N1CCN(Cc2ccc3c(c2)OCO3)CC1 | 15 | 18 | 12 | 2 | · | 0 | · | · | ·
Cc1ccc(S(=O)(=O)NCc2ccccc2)cc1C(=O)NCC1CCCO1 (stereo not drawn) | -13 | 10 | -11 | 2 | · | 0 | · | · | ·
CCOc1ccc(NC(=O)C(Cc2ccccc2)N2C(=O)c3cccc4cccc(c34)C2=O)cc1 (stereo not drawn) | 1 | 50* | -13 | 65* | 13 | 19 | 69* | 47* | 98*
Cc1ccc(-c2csc(NC(=O)CSc3nc4ccccc4[nH]3)n2)cc1 | · | · | 1 | · | · | · | · | · | ·
CC1(C)Cc2c(c(N3CCOCC3)nc3sc4c(NCc5ccccc5)nnnc4c23)CS1 | 8 | 94* | 62* | 137* | 8 | 8 | 14 | 6 | ·
CC(=O)NC(c1ccco1)c1ccc2cccnc2c1O (stereo not drawn) | -1 | 72* | 45 | 32* | 90* | -3 | -1 | 54* | 28
O=c1[nH]c(=O)n(Cc2ccco2)c2c1C(C(F)(F)F)(C(F)(F)F)N=C(CCC1CCCCC1)N2 | 23 | 62* | 11 | 43* | · | 10 | 6 | 88* | 40*
O=C(Nc1cc(S(=O)(=O)N2CCOCC2)ccc1Cl)c1cc([N+](=O)[O-])ccc1Cl | 51 | 97* | · | 69* | 5 | 1 | 24 | 44* | 12
C=CCn1c(SCc2ccc3c(c2)OCO3)nc2scc(-c3ccco3)c2c1=O | 10 | 22 | -16 | -3 | 3 | -2 | · | · | ·
NC(=O)C1CCN(C(=O)CCC(=O)c2cccs2)CC1 | · | 4 | · | -1 | 3 | 1 | · | · | ·
COC(=O)c1ccc(C(=O)N2CCCC(N3CCN(c4ccc(F)cc4)CC3)C2)nc1 (stereo not drawn) | -6 | 12 | -5 | -3 | -6 | 0 | · | · | ·
CC1(C)C[C@H](O)[C@]2(CO)[C@H](O)C[C@]3(C)C(=CCC4[C@@]5(C)CC[C@H](O)C(C)(C)C5CC[C@]43C)[C@@H]2C1 (stereo partly drawn) | ? | 100* | · | 146* | 56 | 39 | 73* | 28 | ·
Clc1ccc(OCCN2CCCCC2)cc1Cl | 19 | -10 | 41 | -2 | 0 | 0 | · | · | ·
O=Cc1cc2ccccc2nc1SCc1ccc(Cl)cc1 | 88* | 81* | -5 | 43* | 25 | 10 | 43* | 59* | 84*
